From ChEMBL document CHEMBL5724801, “EUbOPEN Chemogenomics Library - Multiplex” (2024)
“And” between values parts separate entries of the source, which are not always exact repeats. Equal values may be shown once.

Tested on: U2OS
Test: Multiplex assay against U2OS
Assay type: toxicity, cell-based
Settings: human
In short: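 On a CQ1 microscope at 37°C and 5% CO2, live cells were imaged after compound addition. They had been stained at seeding with Hoechst33342, BioTracker Green Microtubule Cytoskeleton Dye, MitoTracker Red and Annexin V Alexa Fluor 680. CellPathfinder machine-learning gating assigned cells to Hoechst high-intensity objects or normal cells, normal cells to healthy, pyknosed or fragmented nuclei, and pyknosed cells to mitotic or apoptotic. Tubulin, mitochondrial-mass and membrane-permeability phenotypes are per cents of healthy-nucleus cells.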

[1] = 12 h, 1 µM, compound concentration 1 uM
[2] = 12 h, 10 µM, compound concentration 10 uM
[3] = 24 h, 1 µM, compound concentration 1 uM
[4] = 24 h, 10 µM, compound concentration 10 uM
[5] = 48 h, 1 µM, compound concentration 1 uM
[6] = 48 h, 10 µM, compound concentration 10 uM

## Cl.O=S(=O)(c1cccc2c(I)cccc12)N1CCCNCC1
[1]
  Population Apoptotic (%): 56.67% and 27.27%
  Population Fragmented Nuclei (%): 2.94% and 4.55%
  Population Healthy Nuclei (%): 89.04% and 87.12%
  Population Hoechst High Intensity Objects (%): 0%
  Population Membrane Permeable-Phenotype (%): 1.5% and 1.74%
  Population Mitochondria Different-Phenotype (%): 0.3% and 6.09%
  Population Mitotic Cells (%): 43.33% and 72.73%
  Population Normal (%): 100%
  Population Pyknosed Nuclei (%): 8.02% and 8.33%
  Population Tubulin-Different-Phenotype (%): 1.2% and 0%
  Total Cell Count: 374 and 132
[2]
  Population Apoptotic (%): 35.59% and 25%
  Population Fragmented Nuclei (%): 1.04% and 0.7%
  Population Healthy Nuclei (%): 86.75% and 74.13%
  Population Hoechst High Intensity Objects (%): 0%
  Population Membrane Permeable-Phenotype (%): 1.67% and 4.72%
  Population Mitotic Cells (%): 64.41% and 75%
  Population Normal (%): 100%
  Population Pyknosed Nuclei (%): 12.22% and 25.17%
  Population Tubulin-Different-Phenotype (%): 5.73% and 1.89%
[3]
  Population Apoptotic (%): 47.27% and 30.77%
  Population Fragmented Nuclei (%): 1.85% and 3.49%
  Population Healthy Nuclei (%): 86.83% and 88.95%
  Population Hoechst High Intensity Objects (%): 0% and 0.58%
  Population Membrane Permeable-Phenotype (%): 1.42% and 0.65%
  Population Mitochondria Different-Phenotype (%): 0% and 4.58%
  Population Mitotic Cells (%): 52.73% and 69.23%
  Population Normal (%): 100% and 99.42%
  Population Pyknosed Nuclei (%): 11.32% and 7.56%
  Population Tubulin-Different-Phenotype (%): 0.47% and 1.96%
  Total Cell Count: 486 and 173
[4]
  Population Apoptotic (%): 46.38% and 25%
  Population Fragmented Nuclei (%): 1.31% and 1.69%
  Population Healthy Nuclei (%): 87.4% and 73.6%
  Population Hoechst High Intensity Objects (%): 0%
  Population Membrane Permeable-Phenotype (%): 0.94% and 3.82%
  Population Mitotic Cells (%): 53.62% and 75%
  Population Normal (%): 100%
  Population Pyknosed Nuclei (%): 11.29% and 24.72%
  Population Tubulin-Different-Phenotype (%): 1.87% and 3.05%
[5]
  Population Apoptotic (%): 40% and 50%
  Population Fragmented Nuclei (%): 1.92% and 2.4%
  Population Healthy Nuclei (%): 89.6% and 90.07%
  Population Hoechst High Intensity Objects (%): 0%
  Population Membrane Permeable-Phenotype (%): 0.88% and 3.42%
  Population Mitochondria Different-Phenotype (%): 0% and 2.66%
  Population Mitotic Cells (%): 60% and 50%
  Population Normal (%): 100%
  Population Pyknosed Nuclei (%): 8.47% and 7.53%
  Population Tubulin-Different-Phenotype (%): 0.88% and 2.28%
[6]
  Population Apoptotic (%): 44.03% and 45.31%
  Population Fragmented Nuclei (%): 1.9% and 3.72%
  Population Healthy Nuclei (%): 82.95% and 72.49%
  Population Hoechst High Intensity Objects (%): 0.1% and 0%
  Population Membrane Permeable-Phenotype (%): 1.26% and 4.62%
  Population Mitochondria Different-Phenotype (%): 0.46% and 7.18%
  Population Mitotic Cells (%): 55.97% and 54.69%
  Population Normal (%): 99.9% and 100%
  Population Pyknosed Nuclei (%): 15.14% and 23.79%
  Population Tubulin-Different-Phenotype (%): 3.21% and 4.62%

## COCCNc1cc(NC(=O)N2CCCc3cc(CN4CCN(C)CC4=O)c(C=O)nc32)ncc1C#N [FGF401]
[1]
  Population Apoptotic (%): 50% and 42.86%
  Population Fragmented Nuclei (%): 2.96% and 1.3%
  Population Healthy Nuclei (%): 87.87% and 85.06%
  Population Hoechst High Intensity Objects (%): 0%
  Population Membrane Permeable-Phenotype (%): 2.15% and 0%
  Population Mitochondria Different-Phenotype (%): 0% and 2.29%
  Population Mitotic Cells (%): 50% and 57.14%
  Population Normal (%): 100%
  Population Pyknosed Nuclei (%): 9.16% and 13.64%
  Population Tubulin-Different-Phenotype (%): 2.15% and 0.76%
  Total Cell Count: 371 and 154
[2]
  Population Apoptotic (%): 37.5% and 26.32%
  Population Fragmented Nuclei (%): 0.72% and 5.88%
  Population Healthy Nuclei (%): 91.65% and 82.94%
  Population Hoechst High Intensity Objects (%): 0.24% and 0%
  Population Membrane Permeable-Phenotype (%): 1.3% and 4.26%
  Population Mitochondria Different-Phenotype (%): 0% and 3.55%
  Population Mitotic Cells (%): 62.5% and 73.68%
  Population Normal (%): 99.76% and 100%
  Population Pyknosed Nuclei (%): 7.64% and 11.18%
  Population Tubulin-Different-Phenotype (%): 0.52% and 0%
  Total Cell Count: 420 and 170
[3]
  Population Apoptotic (%): 48.94% and 42.31%
  Population Fragmented Nuclei (%): 1.93% and 2.97%
  Population Healthy Nuclei (%): 88.97% and 84.16%
  Population Hoechst High Intensity Objects (%): 0.19% and 0%
  Population Membrane Permeable-Phenotype (%): 0.87% and 1.18%
  Population Mitochondria Different-Phenotype (%): 0.87% and 4.71%
  Population Mitotic Cells (%): 51.06% and 57.69%
  Population Normal (%): 99.81% and 100%
  Population Pyknosed Nuclei (%): 9.09% and 12.87%
  Population Tubulin-Different-Phenotype (%): 0.87% and 0%
  Total Cell Count: 518 and 202
[4]
  Population Apoptotic (%): 43.18% and 34.29%
  Population Fragmented Nuclei (%): 1.85% and 3.54%
  Population Healthy Nuclei (%): 90.04% and 80.97%
  Population Hoechst High Intensity Objects (%): 0%
  Population Membrane Permeable-Phenotype (%): 1.23% and 2.19%
  Population Mitochondria Different-Phenotype (%): 0% and 3.28%
  Population Mitotic Cells (%): 56.82% and 65.71%
  Population Normal (%): 100%
  Population Pyknosed Nuclei (%): 8.12% and 15.49%
  Population Tubulin-Different-Phenotype (%): 0.61% and 1.09%
  Total Cell Count: 542 and 226
[5]
  Population Apoptotic (%): 45.12% and 50%
  Population Fragmented Nuclei (%): 4.25% and 1.54%
  Population Healthy Nuclei (%): 87.05% and 87.38%
  Population Hoechst High Intensity Objects (%): 0%
  Population Membrane Permeable-Phenotype (%): 0.73% and 3.17%
  Population Mitochondria Different-Phenotype (%): 0.49% and 4.23%
  Population Mitotic Cells (%): 54.88% and 50%
  Population Normal (%): 100%
  Population Pyknosed Nuclei (%): 8.7% and 11.08%
  Population Tubulin-Different-Phenotype (%): 0.73% and 0.7%
  Total Cell Count: 942 and 325
[6]
  Population Apoptotic (%): 39.42% and 53.49%
  Population Fragmented Nuclei (%): 2% and 2.76%
  Population Healthy Nuclei (%): 87.6% and 86.43%
  Population Hoechst High Intensity Objects (%): 0% and 0.25%
  Population Membrane Permeable-Phenotype (%): 1.14% and 2.62%
  Population Mitochondria Different-Phenotype (%): 0.11% and 1.45%
  Population Mitotic Cells (%): 60.58% and 46.51%
  Population Normal (%): 100% and 99.75%
  Population Pyknosed Nuclei (%): 10.4% and 10.8%
  Population Tubulin-Different-Phenotype (%): 0.91% and 1.16%
  Total Cell Count: 1000 and 399

## C=CC(=O)Nc1cc(Nc2nccc(-n3cc(CN(C)C)c(-c4ccccc4)n3)n2)c(OC)cc1N1CCOCC1 [LAZERTINIB]
[1]
  Population Apoptotic (%): 37.5% and 46.67%
  Population Fragmented Nuclei (%): 2.41% and 2.92%
  Population Healthy Nuclei (%): 85.54% and 75.18%
  Population Hoechst High Intensity Objects (%): 0%
  Population Membrane Permeable-Phenotype (%): 40.14% and 54.37%
  Population Mitotic Cells (%): 62.5% and 53.33%
  Population Normal (%): 100%
  Population Pyknosed Nuclei (%): 12.05% and 21.9%
  Population Tubulin-Different-Phenotype (%): 55.63% and 64.08%
  Total Cell Count: 332 and 137
[2]
  Population Apoptotic (%): 49.07% and 38.89%
  Population Fragmented Nuclei (%): 3.84% and 4.81%
  Population Healthy Nuclei (%): 68.54% and 60.58%
  Population Hoechst High Intensity Objects (%): 0%
  Population Membrane Permeable-Phenotype (%): 48.88% and 50.79%
  Population Mitotic Cells (%): 50.93% and 61.11%
  Population Normal (%): 100%
  Population Pyknosed Nuclei (%): 27.62% and 34.62%
  Population Tubulin-Different-Phenotype (%): 97.39% and 85.71%
[3]
  Population Apoptotic (%): 29.69% and 52.94%
  Population Fragmented Nuclei (%): 2.35% and 3.45%
  Population Healthy Nuclei (%): 80.94% and 73.1%
  Population Hoechst High Intensity Objects (%): 0%
  Population Membrane Permeable-Phenotype (%): 20% and 30.19%
  Population Mitotic Cells (%): 70.31% and 47.06%
  Population Normal (%): 100%
  Population Pyknosed Nuclei (%): 16.71% and 23.45%
  Population Tubulin-Different-Phenotype (%): 32.58% and 42.45%
  Total Cell Count: 383 and 145
[4]
  Population Apoptotic (%): 55.04% and 53.66%
  Population Fragmented Nuclei (%): 3.46% and 5.83%
  Population Healthy Nuclei (%): 64.69% and 54.37%
  Population Hoechst High Intensity Objects (%): 0.25% and 0%
  Population Membrane Permeable-Phenotype (%): 39.69% and 35.71%
  Population Mitotic Cells (%): 44.96% and 46.34%
  Population Normal (%): 99.75% and 100%
  Population Pyknosed Nuclei (%): 31.85% and 39.81%
  Population Tubulin-Different-Phenotype (%): 93.51% and 87.5%
[5]
  Population Apoptotic (%): 61.96% and 68.33%
  Population Fragmented Nuclei (%): 3% and 6.88%
  Population Healthy Nuclei (%): 79.78% and 55.62%
  Population Hoechst High Intensity Objects (%): 0%
  Population Mitotic Cells (%): 38.04% and 31.67%
  Population Normal (%): 100%
  Population Pyknosed Nuclei (%): 17.23% and 37.5%
  Population Tubulin-Different-Phenotype (%): 15.02% and 28.09%
[6]
  Population Apoptotic (%): 64.5% and 69.23%
  Population Fragmented Nuclei (%): 5.97% and 5.31%
  Population Healthy Nuclei (%): 59.26% and 60.18%
  Population Hoechst High Intensity Objects (%): 0%
  Population Membrane Permeable-Phenotype (%): 31.6% and 30.88%
  Population Mitotic Cells (%): 35.5% and 30.77%
  Population Normal (%): 100%
  Population Pyknosed Nuclei (%): 34.77% and 34.51%
  Population Tubulin-Different-Phenotype (%): 77.43% and 79.41%
